From ChEMBL document CHEMBL1629465, “Efficient synthesis of novel 1,2,4-triazole fused acyclic and 21-28 membered macrocyclic and/or lariat macrocyclic oxaazathia crown compounds with potential antimicrobial activity” (2010)

System: Escherichia coli
Test: Antimicrobial activity against Escherichia coli RCMB 103001 at 5 mg/ml by agar diffusion technique
Assay type: functional
Conditions: read-out: DIZ
Procedure, shortened: (§1)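 Agar well diffusion. Test compounds and reference standard drugs were diluted to 5.0, 2.5 and 1.0 mg/mL and applied to 0.6 cm wells. Inhibition zone beyond the control was scored as 0 (no inhibition), + (0.1–0.5 cm), ++ (0.6–1.0 cm) or +++ (1.0–1.5 cm).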

Row | SMILES | zone of inhibition at 5000 µg/mL [mm]
1 | Nn1c(SCCCSc2nnc(-c3cccnc3)n2N)nnc1-c1cccnc1 | 0
2 | Nn1c(SCCCCSc2nnc(-c3cccnc3)n2N)nnc1-c1cccnc1 | 0

System: Candida albicans
Test: Antimicrobial activity against Candida albicans RCMB 005003 at 2.5 mg/ml by agar diffusion technique
Assay type: functional
Conditions: read-out: DIZ
Procedure, shortened: as §1

Row | SMILES | zone of inhibition at 2500 µg/mL [mm]
3 | Nn1c(SCCCSc2nnc(-c3cccnc3)n2N)nnc1-c1cccnc1 | 0
4 | Nn1c(SCCCCSc2nnc(-c3cccnc3)n2N)nnc1-c1cccnc1 | 0

System: Syncephalastrum racemosum
Test: Antimicrobial activity against Syncephalastrum racemosum RCMB 016001 at 5 mg/ml by agar diffusion technique
Assay type: functional
Conditions: read-out: DIZ
Procedure, shortened: as §1

Row | SMILES | zone of inhibition at 5000 µg/mL [mm]
5 | Nn1c(SCCCSc2nnc(-c3cccnc3)n2N)nnc1-c1cccnc1 | 1
6 | Nn1c(SCCCCSc2nnc(-c3cccnc3)n2N)nnc1-c1cccnc1 | 1

System: Penicillium italicum
Test: Antimicrobial activity against Penicillium italicum RCMB 001018 at 1 mg/ml by agar diffusion technique
Assay type: functional
Conditions: read-out: DIZ
Procedure, shortened: as §1

Row | SMILES | zone of inhibition at 1000 µg/mL [mm]
7 | Nn1c(SCCCSc2nnc(-c3cccnc3)n2N)nnc1-c1cccnc1 | 0
8 | Nn1c(SCCCCSc2nnc(-c3cccnc3)n2N)nnc1-c1cccnc1 | 0

System: Escherichia coli
Test: Antimicrobial activity against Escherichia coli RCMB 103001 at 1 mg/ml by agar diffusion technique
Assay type: functional
Conditions: read-out: DIZ
Procedure, shortened: as §1

Row | SMILES | zone of inhibition at 1000 µg/mL [mm]
9 | Nn1c(SCCCSc2nnc(-c3cccnc3)n2N)nnc1-c1cccnc1 | 0
10 | Nn1c(SCCCCSc2nnc(-c3cccnc3)n2N)nnc1-c1cccnc1 | 0

System: Pseudomonas aeruginosa
Test: Antimicrobial activity against Pseudomonas aeruginosa RCMB 102002 at 5 mg/ml by agar diffusion technique
Assay type: functional
Conditions: read-out: DIZ
Procedure, shortened: as §1

Row | SMILES | zone of inhibition at 5000 µg/mL [mm]
11 | Nn1c(SCCCSc2nnc(-c3cccnc3)n2N)nnc1-c1cccnc1 | 0
12 | Nn1c(SCCCCSc2nnc(-c3cccnc3)n2N)nnc1-c1cccnc1 | 0

System: Syncephalastrum racemosum
Test: Antimicrobial activity against Syncephalastrum racemosum RCMB 016001 at 1 mg/ml by agar diffusion technique
Assay type: functional
Conditions: read-out: DIZ
Procedure, shortened: as §1

Row | SMILES | zone of inhibition at 1000 µg/mL [mm]
13 | Nn1c(SCCCSc2nnc(-c3cccnc3)n2N)nnc1-c1cccnc1 | 0
14 | Nn1c(SCCCCSc2nnc(-c3cccnc3)n2N)nnc1-c1cccnc1 | 1

System: Staphylococcus aureus
Test: Antimicrobial activity against Staphylococcus aureus RCMB 106001 at 1 mg/ml by agar diffusion technique
Assay type: functional
Conditions: read-out: DIZ
Procedure, shortened: as §1

Row | SMILES | zone of inhibition at 1000 µg/mL [mm]
15 | Nn1c(SCCCSc2nnc(-c3cccnc3)n2N)nnc1-c1cccnc1 | 0
16 | Nn1c(SCCCCSc2nnc(-c3cccnc3)n2N)nnc1-c1cccnc1 | 0

System: Aspergillus fumigatus
Test: Antimicrobial activity against Aspergillus fumigatus RCMB 002008 at 5 mg/ml by agar diffusion technique
Assay type: functional
Conditions: read-out: DIZ
Procedure, shortened: as §1

Row | SMILES | zone of inhibition at 5000 µg/mL [mm]
17 | Nn1c(SCCCSc2nnc(-c3cccnc3)n2N)nnc1-c1cccnc1 | 1
18 | Nn1c(SCCCCSc2nnc(-c3cccnc3)n2N)nnc1-c1cccnc1 | 0

System: Staphylococcus aureus
Test: Antimicrobial activity against Staphylococcus aureus RCMB 106001 at 2.5 mg/ml by agar diffusion technique
Assay type: functional
Conditions: read-out: DIZ
Procedure, shortened: as §1

Row | SMILES | zone of inhibition at 2500 µg/mL [mm]
19 | Nn1c(SCCCSc2nnc(-c3cccnc3)n2N)nnc1-c1cccnc1 | 0
20 | Nn1c(SCCCCSc2nnc(-c3cccnc3)n2N)nnc1-c1cccnc1 | 1

System: Syncephalastrum racemosum
Test: Antimicrobial activity against Syncephalastrum racemosum RCMB 016001 at 2.5 mg/ml by agar diffusion technique
Assay type: functional
Conditions: read-out: DIZ
Procedure, shortened: as §1

Row | SMILES | zone of inhibition at 2500 µg/mL [mm]
21 | Nn1c(SCCCSc2nnc(-c3cccnc3)n2N)nnc1-c1cccnc1 | 0
22 | Nn1c(SCCCCSc2nnc(-c3cccnc3)n2N)nnc1-c1cccnc1 | 1

System: Aspergillus fumigatus
Test: Antimicrobial activity against Aspergillus fumigatus RCMB 002008 at 2.5 mg/ml by agar diffusion technique
Assay type: functional
Conditions: read-out: DIZ
Procedure, shortened: as §1

Row | SMILES | zone of inhibition at 2500 µg/mL [mm]
23 | Nn1c(SCCCSc2nnc(-c3cccnc3)n2N)nnc1-c1cccnc1 | 1
24 | Nn1c(SCCCCSc2nnc(-c3cccnc3)n2N)nnc1-c1cccnc1 | 0

System: Pseudomonas aeruginosa
Test: Antimicrobial activity against Pseudomonas aeruginosa RCMB 102002 at 1 mg/ml by agar diffusion technique
Assay type: functional
Conditions: read-out: DIZ
Procedure, shortened: as §1

Row | SMILES | zone of inhibition at 1000 µg/mL [mm]
25 | Nn1c(SCCCSc2nnc(-c3cccnc3)n2N)nnc1-c1cccnc1 | 0
26 | Nn1c(SCCCCSc2nnc(-c3cccnc3)n2N)nnc1-c1cccnc1 | 0

System: Pseudomonas aeruginosa
Test: Antimicrobial activity against Pseudomonas aeruginosa RCMB 102002 at 2.5 mg/ml by agar diffusion technique
Assay type: functional
Conditions: read-out: DIZ
Procedure, shortened: as §1

Row | SMILES | zone of inhibition at 2500 µg/mL [mm]
27 | Nn1c(SCCCSc2nnc(-c3cccnc3)n2N)nnc1-c1cccnc1 | 0
28 | Nn1c(SCCCCSc2nnc(-c3cccnc3)n2N)nnc1-c1cccnc1 | 0

System: Bacillus subtilis
Test: Antimicrobial activity against Bacillus subtilis RCMB 101001 at 1 mg/ml by agar diffusion technique
Assay type: functional
Conditions: read-out: DIZ
Procedure, shortened: as §1

Row | SMILES | zone of inhibition at 1000 µg/mL [mm]
29 | Nn1c(SCCCSc2nnc(-c3cccnc3)n2N)nnc1-c1cccnc1 | 0
30 | Nn1c(SCCCCSc2nnc(-c3cccnc3)n2N)nnc1-c1cccnc1 | 0

System: Escherichia coli
Test: Antimicrobial activity against Escherichia coli RCMB 103001 at 2.5 mg/ml by agar diffusion technique
Assay type: functional
Conditions: read-out: DIZ
Procedure, shortened: as §1

Row | SMILES | zone of inhibition at 2500 µg/mL [mm]
31 | Nn1c(SCCCSc2nnc(-c3cccnc3)n2N)nnc1-c1cccnc1 | 0
32 | Nn1c(SCCCCSc2nnc(-c3cccnc3)n2N)nnc1-c1cccnc1 | 0

System: Staphylococcus aureus
Test: Antimicrobial activity against Staphylococcus aureus RCMB 106001 at 5 mg/ml by agar diffusion technique
Assay type: functional
Conditions: read-out: DIZ
Procedure, shortened: as §1

Row | SMILES | zone of inhibition at 5000 µg/mL [mm]
33 | Nn1c(SCCCSc2nnc(-c3cccnc3)n2N)nnc1-c1cccnc1 | 0
34 | Nn1c(SCCCCSc2nnc(-c3cccnc3)n2N)nnc1-c1cccnc1 | 1

System: Bacillus subtilis
Test: Antimicrobial activity against Bacillus subtilis RCMB 101001 at 5 mg/ml by agar diffusion technique
Assay type: functional
Conditions: read-out: DIZ
Procedure, shortened: as §1

Row | SMILES | zone of inhibition at 5000 µg/mL [mm]
35 | Nn1c(SCCCSc2nnc(-c3cccnc3)n2N)nnc1-c1cccnc1 | 0
36 | Nn1c(SCCCCSc2nnc(-c3cccnc3)n2N)nnc1-c1cccnc1 | 1

System: Candida albicans
Test: Antimicrobial activity against Candida albicans RCMB 005003 at 1 mg/ml by agar diffusion technique
Assay type: functional
Conditions: read-out: DIZ
Procedure, shortened: as §1

Row | SMILES | zone of inhibition at 1000 µg/mL [mm]
37 | Nn1c(SCCCSc2nnc(-c3cccnc3)n2N)nnc1-c1cccnc1 | 0
38 | Nn1c(SCCCCSc2nnc(-c3cccnc3)n2N)nnc1-c1cccnc1 | 0

System: Candida albicans
Test: Antimicrobial activity against Candida albicans RCMB 005003 at 5 mg/ml by agar diffusion technique
Assay type: functional
Conditions: read-out: DIZ
Procedure, shortened: as §1

Row | SMILES | zone of inhibition at 5000 µg/mL [mm]
39 | Nn1c(SCCCSc2nnc(-c3cccnc3)n2N)nnc1-c1cccnc1 | 1
40 | Nn1c(SCCCCSc2nnc(-c3cccnc3)n2N)nnc1-c1cccnc1 | 0

System: Penicillium italicum
Test: Antimicrobial activity against Penicillium italicum RCMB 001018 at 2.5 mg/ml by agar diffusion technique
Assay type: functional
Conditions: read-out: DIZ
Procedure, shortened: as §1

Row | SMILES | zone of inhibition at 2500 µg/mL [mm]
41 | Nn1c(SCCCSc2nnc(-c3cccnc3)n2N)nnc1-c1cccnc1 | 0
42 | Nn1c(SCCCCSc2nnc(-c3cccnc3)n2N)nnc1-c1cccnc1 | 0

System: Penicillium italicum
Test: Antimicrobial activity against Penicillium italicum RCMB 001018 at 5 mg/ml by agar diffusion technique
Assay type: functional
Conditions: read-out: DIZ
Procedure, shortened: as §1

Row | SMILES | zone of inhibition at 5000 µg/mL [mm]
43 | Nn1c(SCCCSc2nnc(-c3cccnc3)n2N)nnc1-c1cccnc1 | 0
44 | Nn1c(SCCCCSc2nnc(-c3cccnc3)n2N)nnc1-c1cccnc1 | 0

System: Aspergillus fumigatus
Test: Antimicrobial activity against Aspergillus fumigatus RCMB 002008 at 1 mg/ml by agar diffusion technique
Assay type: functional
Conditions: read-out: DIZ
Procedure, shortened: as §1

Row | SMILES | zone of inhibition at 1000 µg/mL [mm]
45 | Nn1c(SCCCSc2nnc(-c3cccnc3)n2N)nnc1-c1cccnc1 | 0
46 | Nn1c(SCCCCSc2nnc(-c3cccnc3)n2N)nnc1-c1cccnc1 | 0

System: Bacillus subtilis
Test: Antimicrobial activity against Bacillus subtilis RCMB 101001 at 2.5 mg/ml by agar diffusion technique
Assay type: functional
Conditions: read-out: DIZ
Procedure, shortened: as §1

Row | SMILES | zone of inhibition at 2500 µg/mL [mm]
47 | Nn1c(SCCCSc2nnc(-c3cccnc3)n2N)nnc1-c1cccnc1 | 0
48 | Nn1c(SCCCCSc2nnc(-c3cccnc3)n2N)nnc1-c1cccnc1 | 1
